# Hits are enriched below; roughly 3.4% of the tested compounds scored in any of these assays.
# TRPML3 agonist: agonists of human TRPML3 channel; Q8TDD5; HEK293 TRPML3-YFP, Fluo-8 calcium fluorescence; 100% = the carbachol control signal; activation, % at 3 µM; 0.29% of 220,000 active; AID 1448;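 active = activation above its plate's cutoff, the mean activation of the plate's test wells plus 3 SD, cut at about 12% in these data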;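 note: 0% = DMSO only wells and 100% = carbachol wells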
#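 Test system: TRPML3-YFP stable HEK293 cells. Doses: single point at 3 µM. Incubation: dye loading 1 h 37 °C then 30 min ambient, 125 s read. Signal: Fluo-8 calcium dye fluorescence, ex 470-495, em 515-575 nm. Measure: percent activation from peak-to-basal fluorescence ratio, scaled between DMSO and carbachol.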
# GPR7 antagonist: human neuropeptides B/W receptor 1 antagonism | P48145 | GPR7-expressing cells, fluorescence antagonist assay | inhibition, % at 4.4 µM | 1.1% of 290,000 active | AID 1861; in the data active = inhibition above about 16%, passing the limit was not always enough;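 note: cells stimulated with the agonist NPW; 0% = agonist with vehicle and 100% = vehicle without agonist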
# TRPN1 ag: zebrafish TRPN1 (NompC) channel agonism | HEK293 zebrafish TRPN1-YFP, Fluo-8 calcium fluorescence; 100% = response to 87 µM carbachol | activation, % at 3 µM | 0.18% of 220,000 active | AID 1424;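 active = activation above its plate's cutoff, the mean activation of test wells on that plate plus 3 SD, cut at about 19% in these data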;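 note: 0% = DMSO alone and 100% = 87 µM carbachol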
#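 Control set: carbachol 87 µM as high control, DMSO as low control; system: HEK293 stable line with zebrafish TRPN1-YFP; read-out: % activation versus carbachol response; detection: intracellular calcium fluorescence with Fluo-8; doses: single test compound dose, 3 µM nominal, 0.3% DMSO; schedule: dye 1 h 37 °C plus 30 min RT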
# TAAR1 antag: human TAAR1 antagonism; CHO RD-HGA16 TAAR1, Fluo-8 calcium fluorescence, antagonist; inhibition, % at 3 µM; 1.5% of 360,000 active; AID 624466;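 active = inhibition above a per-plate cutoff, the mean inhibition of test compounds on that plate plus 3 SD, cut at about 49% in these data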;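 note: 0% = DMSO plus EC80 beta-PEA response and 100% = DMSO alone without agonist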
#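 Test system: RD-HGA16 CHO cells with stable hTAAR1 and Gα16 / Probe or stimulus: EC80 β-phenethylamine stimulus / Times: seeding 17-24 h prior, 75-min 37 °C, 30-min RT dye loading / Detection: Fluo-8 calcium-sensitive fluorescence / Read-out basis: % inhibition scaled between DMSO and EC80 PEA controls / Repeats: singlicate, one well per test compound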
# LANA-H2B inh: blocks KSHV LANA binding to histone H2A/H2B; Q9QR71; cell-free LANA-H2A/H2B peptide, fluorescence polarization; inhibition, % (test concentration not listed); 0.6% of 320,000 active; AID 2629; in the data active = inhibition mostly above about 10%, no sharp cut-off; inactive = mostly below about 6.7%
# Target sequence (Q9QR71 whole entry, looked up): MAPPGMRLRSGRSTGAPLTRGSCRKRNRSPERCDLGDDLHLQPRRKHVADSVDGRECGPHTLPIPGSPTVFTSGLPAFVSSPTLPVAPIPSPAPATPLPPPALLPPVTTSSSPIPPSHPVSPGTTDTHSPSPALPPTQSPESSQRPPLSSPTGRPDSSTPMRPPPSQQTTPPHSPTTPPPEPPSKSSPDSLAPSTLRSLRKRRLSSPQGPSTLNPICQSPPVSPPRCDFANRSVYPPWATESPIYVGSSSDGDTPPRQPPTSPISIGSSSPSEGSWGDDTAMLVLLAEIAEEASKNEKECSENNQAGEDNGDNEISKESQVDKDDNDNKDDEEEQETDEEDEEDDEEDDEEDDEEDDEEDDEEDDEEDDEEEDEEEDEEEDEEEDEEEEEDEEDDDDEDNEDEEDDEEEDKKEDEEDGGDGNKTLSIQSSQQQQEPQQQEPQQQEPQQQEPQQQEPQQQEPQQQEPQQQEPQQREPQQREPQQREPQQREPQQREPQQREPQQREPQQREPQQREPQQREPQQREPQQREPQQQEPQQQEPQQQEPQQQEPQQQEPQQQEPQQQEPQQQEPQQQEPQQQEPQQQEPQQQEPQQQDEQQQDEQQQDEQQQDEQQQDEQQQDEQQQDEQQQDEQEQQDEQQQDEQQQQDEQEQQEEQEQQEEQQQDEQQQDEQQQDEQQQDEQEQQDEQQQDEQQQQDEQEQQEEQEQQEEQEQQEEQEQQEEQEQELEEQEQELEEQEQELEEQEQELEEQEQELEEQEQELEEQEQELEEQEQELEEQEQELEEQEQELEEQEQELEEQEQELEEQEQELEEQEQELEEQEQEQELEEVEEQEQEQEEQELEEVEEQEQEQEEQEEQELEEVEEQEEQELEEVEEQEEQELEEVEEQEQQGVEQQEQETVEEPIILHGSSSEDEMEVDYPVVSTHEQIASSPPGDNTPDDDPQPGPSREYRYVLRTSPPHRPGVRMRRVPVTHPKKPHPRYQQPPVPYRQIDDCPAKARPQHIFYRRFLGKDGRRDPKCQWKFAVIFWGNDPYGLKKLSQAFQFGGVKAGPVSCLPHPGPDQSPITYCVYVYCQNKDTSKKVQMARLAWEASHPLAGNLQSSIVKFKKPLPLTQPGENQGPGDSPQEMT
# TAAR1 ag: human TAAR1 agonism | 0.99% of 360,000 active | CHO RD-HGA16 TAAR1, Fluo-8 calcium fluorescence; vehicle wells 0%, saturating PEA agonist 100% | activation, % at 3 µM | AID 624467;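 active = activation above the mean activation of all test compounds in the run plus 3 SD, cut at about 38% in these data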
#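 Assay system: CHO-derived RD-HGA16 cells with stable Gα16 and human TAAR1; timing: 17-24 h seeding, 75 min 37 °C dye, 30 min RT; read-out: % activation from peak over basal fluorescence ratio, DMSO-to-PEA scaled; measured by: kinetic Fluo-8 calcium fluorescence; benchmarks: low control DMSO, high control PEA (EC100); doses: 3 µM single concentration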
# TAAR1 nonsel count: nonselective antagonism, TAAR1 counter-screen | counterscreen cell line, calcium fluorescence, antagonist mode | inhibition, % at 3 µM | AID 651780 | shares compounds with TAAR1 antag | 77% of 2,400 active; in the data active = inhibition above about 22%;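 note: CHO-Ga16 host cells stimulated with ATP at an EC80 level; 0% = agonist EC80 plus vehicle and 100% = vehicle without agonist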
# TAAR1 antag conf: confirmation of human TAAR1 antagonists | shares compounds with TAAR1 antag | TAAR1-expressing cells, fluorescence antagonist read-out | 40% of 2,400 active | inhibition, % at 3 µM; in the data active = inhibition above about 49%;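 note: CHO-Ga16 host cells challenged with agonist PEA near its EC80; 0% = agonist at EC80 plus vehicle and 100% = vehicle with no agonist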
# Ga16 nonsel ag: nonselective Ga16 agonism, counter-screen | shares compounds with TAAR1 antag | Ga16-expressing cells, calcium fluorescence, agonist counterscreen | activation, % at 3 µM | 18% of 2,400 active | AID 651953; in the data active = activation above about 12%;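 note: 0% = vehicle wells and 100% = saturating stimulus response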
# TAAR1 ag count: activates human TAAR1 in antagonist counter-screen; shares compounds with TAAR1 antag; hTAAR1 cell line, fluorescence activation, agonist mode; activation, % at 3 µM; 2% of 2,400 active; AID 651955; in the data active = activation above about 37%;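 note: CHO cells stably expressing TAAR1 with calcium dye readout; 0% = DMSO vehicle and 100% = full agonist response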
# An asterisk follows results filed as active; · = no result given; ! = not confirmed by another sample.
SMILES,TRPML3 agonist,GPR7 antagonist,TRPN1 ag,TAAR1 antag,LANA-H2B inh,TAAR1 ag,TAAR1 nonsel count,TAAR1 antag conf,Ga16 nonsel ag,TAAR1 ag count
COCc1cc(N2CCN(C(=O)OC(C)(C)C)C[C@H]2C)ccc1N1CCN(Cc2ccccc2)[C@H](C)C1,·,·,·,0.6,·,4.3,·,·,·,·
COc1cc(C2CC(=O)c3c([nH]c(C(=O)OCCOC(C)C)c3C)C2)cc(OC)c1OC (centres undefined),2.5,18.3*,9.3,64.0*,0.9,8.9,34.9*,44.7,11.5*,13.4
O=S1(=O)c2ccc(Br)cc2OC[C@H](c2ccccc2)N1Cc1ccccc1,·,·,·,-3.3,·,1.4,·,·,·,·
COc1cccc(CNn2c(-c3cccc(C)c3)nc3ccccc3c2=O)c1O,0.0,-14.9,-1.6,54.2*,2.1,4.4,13.3,38.8,7.2,5.1
COC(=O)C1=C(C)N(Cc2cccc(C(F)(F)F)c2)C(=NCc2ccccc2C(F)(F)F)NC1c1ccc(Cl)cc1 (centres undefined),·,·,·,-23.5,·,2.5,·,·,·,·
FC(F)(F)c1ccccc1Cc1c(-c2ccco2)nc2c3ccccc3ccn12,·,·,·,-22.9,·,5.1,·,·,·,·
CC(C(=O)Nc1nc(-c2ccc(F)cc2)cs1)N1C(=O)C2CC=CCC2C1=O (centres undefined),·,·,·,78.0*,-5.4,19.4,40.3*,65.1*,12.4*,11.8
CCCc1cc(=O)[nH]c(SCc2cc(=O)oc3cc(C)c(C(C)C)cc23)n1,0.5,-1.6,0.8,103.4*,6.3,-2.8,16.4,1.1,2.5,5.2
CN1CCCCC(NC(=O)c2c(F)cccc2F)C1=O (centres undefined),·,·,·,-5.1,·,2.1,·,·,·,·
Cc1cc(C(=O)CSc2ccc(Cl)cc2)cc(C)c1OC(=S)N(C)C,0.6,-8.3,-0.2,62.5*,-1.4,5.2,19.0,37.0,0.9,0.7
Cc1cc(C)c(CN2CCN(C(=O)Cn3cc(C)c(=O)[nH]c3=O)CC2)c(C)c1,·,·,·,-11.6,·,-0.8,·,·,·,·
Cc1[nH]nc2c1C(c1ccc(F)cc1)N(Cc1ccccc1)C2=O (centres undefined),·,·,·,-23.0,·,-1.4,·,·,·,·
O=C(Nc1ccc(Oc2ccc(NC(=O)c3ccco3)c(NC(=O)c3ccco3)c2)cc1)c1ccco1,-0.8,-0.8,2.7,61.8*,-3.0,11.1,29.1*,55.6*,4.8,5.3
CC(C)(C)n1nc(C2CC2)c(Br)c1NC(=O)c1ccccc1Cl,·,·,·,-22.1,·,3.8,·,·,·,·
Cc1ccccc1C(=O)Nc1cccc(C(=O)N/N=C/c2ccc3c(c2)OCO3)c1,·,8.6,·,25.9,-6.9,5.8,·,·,·,·
Cc1ccc(C(=O)OCC(=O)Nc2nc(-c3ccccc3)cs2)cc1NC(=O)c1ccco1,0.2,-6.1,0.8,83.1*,0.1,16.3,37.0*,53.9*,8.7,6.9
COc1ccc(C(=O)COC(=O)C(CCCCN2C(=O)C3C4C=CC(C4)C3C2=O)N2C(=O)C3C4C=CC(C4)C3C2=O)cc1 (centres undefined),1.3,5.4,2.7,58.8*,·,21.2,33.0*,50.6*,9.4,9.1
COC(=O)c1c(-c2ccc(OC)cc2)c2c(c3c4cc(OC)ccc4n(S(=O)(=O)c4ccc(C)cc4)c13)C(=O)N(C)C2,·,·,·,-21.3,·,-1.3,·,·,·,·
COc1ccc(N(CC(=O)NCCSc2ccccc2)S(=O)(=O)c2ccccc2)cc1,·,-13.3,·,65.3*,-0.3,6.2,21.6*,46.4,9.0,14.2
CCC(C)Sc1cccc(-c2nc3ccc(C)cn3c2NC2CCCCC2)c1 (centres undefined),·,·,·,57.4*!,1.3,24.2,35.1*,48.8*,10.7,15.3
CC(C)(C)OC(=O)C[C@@H]1C/C=C\C[C@H](CC(=O)N[C@@H](CO)Cc2ccccc2)C(=O)N[C@H](C(C)(C)C)COC1=O,·,·,·,0.0,3.3,8.4,·,·,·,·
CCc1ccccc1S(=O)(=O)Cc1ccc(C(=O)N2CCN(c3ccccc3OC)CC2)o1,0.5,4.8,3.5,72.5*,·,16.6,28.6*,49.9*,18.4*,38.3*
O=C(COc1ccccc1)NC1CCCCC1,0.6,-3.4,0.7,-9.9,0.7,2.6,·,·,·,·
Cc1nn(-c2ccccc2)c(C)c1NC(=O)COC(=O)CCCOc1ccccc1,·,·,·,56.5*,1.2,14.5,19.1,38.3,9.8,8.7
O=C(NCC1CCCO1)C(c1cccnc1)N(C(=O)Cc1cccs1)c1ccccc1 (centres undefined),-0.4,-8.9,2.3,54.0*,4.1,23.8,20.9,46.5,10.1,10.3
SMILES,TRPML3 agonist,GPR7 antagonist,TRPN1 ag,TAAR1 antag,LANA-H2B inh,TAAR1 ag,TAAR1 nonsel count,TAAR1 antag conf,Ga16 nonsel ag,TAAR1 ag count
COc1cc(CN2C[C@@H](CO)O[C@@H](n3cnc4c(NC5CCC5)ncnc43)C2)cc(OC)c1OC,·,·,·,-4.0,·,1.6,·,·,·,·
CC(SCc1ccccc1)C(=O)Nc1ccc(F)cc1 (centres undefined),-0.7,-3.8,-3.1,-3.6,3.5,-2.2,·,·,·,·
O=C(NCc1cccs1)C1CCC(CNS(=O)(=O)c2ccc(Br)s2)CC1 (centres undefined),0.0,-15.4,0.7,57.0*,-0.3,26.3,17.1,53.0*,6.6,39.1*
COc1ccccc1N1CCN(C(=O)CCCn2c(=S)[nH]c3ccccc3c2=O)CC1,·,·,·,65.0*,·,8.2,19.4,35.7,7.5,10.1
COc1cc(C#N)ccc1OCC(=O)Nc1cccc(S(=O)(=O)N(C)c2ccccc2)c1,·,·,·,73.6*,·,12.2,35.8*,48.7*,10.1,7.2
CC(C)C[C@H](NC(=O)c1cccs1)C(=O)N1CCC[C@H]1C(=O)NCc1ccccc1,·,·,·,-0.2,·,-0.8,·,·,·,·
OC(c1ccc(F)c(F)c1)c1nc(-c2ccc3ccccc3c2)cs1 (centres undefined),·,·,·,55.3*,·,22.7,32.4*,36.9,12.8*,13.8
CCOc1ccc2nc(SCC(=O)c3ccccc3)sc2c1,-0.3,0.9,-1.0,4.5,4.3,6.3,·,·,·,·
CC(C)C(=O)NC(=S)Nc1ccccc1N1CCN(C(=O)c2ccc(Cl)cc2)CC1,0.8,-13.5,1.5,80.6*,1.7,17.2,38.0*,57.7*,13.6*,15.0
COc1ccccc1-c1cc(NC=O)c2ncc(-c3cccc(C(=O)N(C)C)c3)n2c1,·,·,·,22.9,·,12.8,·,·,·,·
NC(=O)c1ncn([C@@H]2O[C@H](C(=O)N[C@H](Cc3c[nH]c4ccccc34)C(=O)N3CCN(CC(=O)N4CCCC4)CC3)[C@@H](O)[C@H]2O)n1,·,·,·,0.4,·,-0.1,·,·,·,·
